{"source": "ChEMBL document CHEMBL1208778", "about": "“Synthesis and anti-cancer activity of chalcone linked imidazolones” (2010)", "key": {"MCF7 [1]": {"tested_on": "MCF7", "assay": "Cell cycle arrest in human MCF7 cells assessed as accumulation at S phase at 10 uM after 24 hrs by FACS analysis", "format": "functional", "summary_of_the_method": "(§1)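 MCF-7 breast carcinoma cells were exposed to 10 µM test compound for 24 h, with DMSO as the vehicle control. Cell-cycle distribution was read by FACS as the percentage of cells in G0, G1, S and G2/M.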"}, "MCF7 [2]": {"tested_on": "MCF7", "assay": "Induction of apoptosis in human MCF7 cells assessed as […] in PARP cleavage at 30 uM after 24 hrs by Western blot analysis", "format": "functional, cell-based", "summary_of_the_method": "(§2)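 MCF-7 breast carcinoma cells were exposed to 30 µM compound for 24 h, with CA-4 as positive control. Cell lysates were then immunoblotted with antibodies to procaspase-7 and cleavage-specific PARP, using β-actin as loading control.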"}, "MCF7 [3]": {"tested_on": "MCF7", "assay": "Induction of apoptosis in human MCF7 cells assessed as decrease in procaspase 7 level at 30 uM after 24 hrs by Western blot analysis", "format": "functional, cell-based", "summary_of_the_method": "as §2"}, "MCF7 [4]": {"tested_on": "MCF7", "assay": "Cell cycle arrest in human MCF7 cells assessed as accumulation at G1 phase at 10 uM after 24 hrs by FACS analysis", "format": "functional", "summary_of_the_method": "as §1"}, "MCF7 [5]": {"tested_on": "MCF7", "assay": "Cell cycle arrest in human MCF7 cells assessed as accumulation at S phase at 30 uM after 24 hrs by FACS analysis", "format": "functional", "summary_of_the_method": "(§3)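 MCF-7 cells were treated at 30 µM for 24 h alongside a DMSO control. Fractions in G0, G1, S and G2/M phases were measured by FACS, and values are means of three experiments.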"}, "MCF7 [6]": {"tested_on": "MCF7", "assay": "Cell cycle arrest in human MCF7 cells assessed as accumulation at G2/M phase at 10 uM after 24 hrs by FACS analysis", "format": "functional", "summary_of_the_method": "as §1"}, "MCF7 [7]": {"tested_on": "MCF7", "assay": "Cell cycle arrest in human MCF7 cells assessed as accumulation at G0 phase at 10 uM after 24 hrs by FACS analysis", "format": "functional", "summary_of_the_method": "as §1"}, "MCF7 [8]": {"tested_on": "MCF7", "assay": "Cell cycle arrest in human MCF7 cells assessed as accumulation at G0 phase at 30 uM after 24 hrs by FACS analysis", "format": "functional", "summary_of_the_method": "as §3"}, "MCF7 [9]": {"tested_on": "MCF7", "assay": "Cell cycle arrest in human MCF7 cells assessed as accumulation at G2/M phase at 30 uM after 24 hrs by FACS analysis", "format": "functional", "summary_of_the_method": "as §3"}, "MCF7 [10]": {"tested_on": "MCF7", "assay": "Cell cycle arrest in human MCF7 cells assessed as accumulation at G1 phase at 30 uM after 24 hrs by FACS analysis", "format": "functional", "summary_of_the_method": "as §3"}}, "note": "Active and inactive are the calls of the source. The rule behind the calls is not given here.", "data": [{"compound": "COc1cc(/C=C/C(=O)c2cccc(N)c2)cc(OC)c1OC", "values": [{"measurement": "Activity", "setting": "MCF7 [1]", "value": 14.96, "unit": "%"}, {"measurement": "Activity", "setting": "MCF7 [2]", "value": "inactive"}, {"measurement": "Activity", "setting": "MCF7 [3]", "value": "inactive"}, {"measurement": "Activity", "setting": "MCF7 [4]", "value": 56.17, "unit": "%"}, {"measurement": "Activity", "setting": "MCF7 [5]", "value": 9.31, "unit": "%"}, {"measurement": "Activity", "setting": "MCF7 [6]", "value": 23.57, "unit": "%"}, {"measurement": "Activity", "setting": "MCF7 [7]", "value": 2.87, "unit": "%"}, {"measurement": "Activity", "setting": "MCF7 [8]", "value": 22.58, "unit": "%"}, {"measurement": "Activity", "setting": "MCF7 [9]", "value": 15.8, "unit": "%"}, {"measurement": "Activity", "setting": "MCF7 [10]", "value": 52.31, "unit": "%"}]}]}
